Results taken from ChEMBL document CHEMBL1240443, “A study of cytotoxicity of novel chlorokojic acid derivatives with their antimicrobial and antiviral activities” (Eur J Med Chem, 2010).
Values after ≈ are worked out from the molar mass of the structure shown.

Assays:
Acinetobacter baumannii [1] = experiment: Antimicrobial activity against cephalosporin-resistant Acinetobacter baumannii by spectrophotometry; assay type: functional
Procedure, shortened: (§1)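 Broth microdilution in Mueller–Hinton broth. Two-fold dilutions from 256 to 0.125 µg/mL. Inoculum 10^5 c.f.u./mL, diluted from a McFarland 0.5 culture. Incubated at 35 °C for 24 h and 48 h in a humid chamber, triplicate.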

Acinetobacter baumannii [2] = experiment: Antimicrobial activity against Acinetobacter baumannii RSKK 02026 by spectrophotometry; assay type: functional; procedure, shortened: as §1
Proteus mirabilis [3] = experiment: Antimicrobial activity against extended spectrum beta lactamase expressing Proteus mirabilis by spectrophotometry; assay type: functional; procedure, shortened: as §1
Candida parapsilosis = experiment: Antifungal activity against Candida parapsilosis ATCC 22019 by spectrophotometry; assay type: functional; conditions: Lodderomyces parapsilosis
Procedure, shortened: (§2)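 Yeast broth microdilution in RPMI-1640 with L-glutamine, buffered to pH 7 with MOPS. Inoculum 10^5 c.f.u./mL, prepared by the spectrophotometric method. Two-fold dilutions from 256 to 0.125 µg/mL. Incubated at 35 °C for 24 h and 48 h in a humid chamber, triplicate.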

Proteus mirabilis [4] = experiment: Antimicrobial activity against Proteus mirabilis ATCC 7002 by spectrophotometry; assay type: functional; procedure, shortened: as §1
Pseudomonas aeruginosa [5] = experiment: Antimicrobial activity against trimethoprim-sulfamethoxazole and tazobactum-induced Pseudomonas aeruginosa by spectrophotometry; assay type: functional; procedure, shortened: as §1
Escherichia coli [6] = experiment: Antimicrobial activity against extended spectrum beta lactamase expressing Escherichia coli by spectrophotometry; assay type: functional; procedure, shortened: as §1
Candida albicans = experiment: Antifungal activity against Candida albicans ATCC 10231 by spectrophotometry; assay type: functional; procedure, shortened: as §2
Escherichia coli [7] = experiment: Antimicrobial activity against Escherichia coli ATCC 35218 by spectrophotometry; assay type: functional; procedure, shortened: as §1
Klebsiella pneumoniae [8] = experiment: Antimicrobial activity against Klebsiella pneumoniae RSKK 574 by spectrophotometry; assay type: functional; procedure, shortened: as §1
Klebsiella pneumoniae [9] = experiment: Antimicrobial activity against extended spectrum beta lactamase expressing Klebsiella pneumoniae by spectrophotometry; assay type: functional; procedure, shortened: as §1
Staphylococcus aureus = experiment: Antimicrobial activity against methicillin-resistant Staphylococcus aureus by spectrophotometry; assay type: functional; procedure, shortened: as §1
Enterococcus faecalis [10] = experiment: Antimicrobial activity against Enterococcus faecalis ATCC 29212 by spectrophotometry; assay type: functional; procedure, shortened: as §1
Enterococcus faecalis [11] = experiment: Antimicrobial activity against cephalosporin-resistant Enterococcus faecalis by spectrophotometry; assay type: functional; procedure, shortened: as §1
Bacillus subtilis [12] = experiment: Antimicrobial activity against Bacillus subtilis ATCC 6633 by spectrophotometry; assay type: functional; procedure, shortened: as §1
Bacillus subtilis [13] = experiment: Antimicrobial activity against ceftriaxone-resistant Bacillus subtilis by spectrophotometry; assay type: functional; procedure, shortened: as §1
[14] = Cytotoxicity against MDBK cells after 48 hrs; assay type: cell-based, Bos taurus; conditions: cattle
[15] = Cytotoxicity against african green monkey Vero cells after 48 hrs; assay type: cell-based; conditions: chlorocebus sabaeus
Procedure, shortened: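 Confluent cell monolayers exposed to two-fold (Log2) dilutions of each sample (51.2–0.012 µg/mL) in EMEM, 5% CO2, 37 °C, 48 h. Scored by light microscopy against untreated cultures; rows damaging all cells counted toxic. Maximum non-toxic concentration (MNTC, µg/mL) taken as highest concentration leaving cells unaffected. Vero grown in EMEM/10% fetal calf serum with streptomycin/penicillin.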

Pseudomonas aeruginosa [16] = experiment: microbe, parasite or virus in culture; conditions: ATCC 10145
Human respirovirus 3 = experiment: Antiviral activity against parainfluenza-3 virus infected in Vero cells assessed as reduction of virus-induced cytopathic effect; assay type: functional
Procedure, shortened: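 Vero cells grown in EMEM with 10% fetal calf serum. Two-fold dilutions from 51.2 to 0.012 µg/mL, with PI-3 added at its TCID50-based titre, held 2 h at 37 °C in 5% CO2. CPE scored by microscope against untreated controls, giving the CPE-inhibitory concentration range.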

SMILES | MIC (Acinetobacter baumannii [1]) [µg/mL] | MIC (Acinetobacter baumannii [2]) [µg/mL] | MIC (Proteus mirabilis [3]) [µg/mL] | MIC (Candida parapsilosis) [µg/mL] | MIC (Proteus mirabilis [4]) [µg/mL] | MIC (Pseudomonas aeruginosa [5]) [µg/mL] | MIC (Escherichia coli [6]) [µg/mL] | MIC (Candida albicans) [µg/mL] | MIC (Escherichia coli [7]) [µg/mL] | MIC (Klebsiella pneumoniae [8]) [µg/mL] | MIC (Klebsiella pneumoniae [9]) [µg/mL] | MIC (Staphylococcus aureus) [µg/mL] | MIC (Enterococcus faecalis [10]) [µg/mL] | MIC (Enterococcus faecalis [11]) [µg/mL] | MIC (Bacillus subtilis [12]) [µg/mL] | MIC (Bacillus subtilis [13]) [µg/mL] | MNTC at 48 h [14] [µg/mL] | MNTC at 48 h [15] [µg/mL] | MIC (Pseudomonas aeruginosa [16]) [µg/mL] | CPE-inhibitory concentration (Human respirovirus 3) [µg/mL]
CC(=O)C1(c2ccccc2)CCN(Cc2oc(CCl)cc(=O)c2O)CC1 | 16 (≈ 42.6 µM) | 4 (≈ 10.6 µM) | 64 (≈ 170 µM) | 8 (≈ 21.3 µM) | 16 (≈ 42.6 µM) | 16 (≈ 42.6 µM) | 64 (≈ 170 µM) | 4 (≈ 10.6 µM) | 8 (≈ 21.3 µM) | 8 (≈ 21.3 µM) | 64 (≈ 170 µM) | 128 (≈ 341 µM) | 64 (≈ 170 µM) | 128 (≈ 341 µM) | 1 (≈ 2.66 µM) | 2 (≈ 5.32 µM) | 0.4 | 0.4 | 4 (≈ 10.6 µM) | –
O=c1cc(CCl)oc(CN2CCC(O)(c3ccc(Br)cc3)CC2)c1O | 16 (≈ 37.3 µM) | 4 (≈ 9.33 µM) | 64 (≈ 149 µM) | 8 (≈ 18.7 µM) | 8 (≈ 18.7 µM) | 16 (≈ 37.3 µM) | 64 (≈ 149 µM) | 4 (≈ 9.33 µM) | 4 (≈ 9.33 µM) | 4 (≈ 9.33 µM) | 64 (≈ 149 µM) | 64 (≈ 149 µM) | 16 (≈ 37.3 µM) | 32 (≈ 74.6 µM) | 1 (≈ 2.33 µM) | 2 (≈ 4.67 µM) | 0.4 | 0.8 | 2 (≈ 4.67 µM) | 0.05
Nc1nc2c(ncn2COCCO)c(=O)[nH]1 [ACYCLOVIR] | – | – | – | – | – | – | – | – | – | – | – | – | – | – | – | – | 1.6 | – | – | 0.012
O=c1cc(CCl)oc(CN2CCN(Cc3ccc(Cl)c(Cl)c3)CC2)c1O | 16 (≈ 38.3 µM) | 8 (≈ 19.2 µM) | 64 (≈ 153 µM) | 8 (≈ 19.2 µM) | 16 (≈ 38.3 µM) | 16 (≈ 38.3 µM) | 4 (≈ 9.58 µM) | 4 (≈ 9.58 µM) | 8 (≈ 19.2 µM) | 8 (≈ 19.2 µM) | 4 (≈ 9.58 µM) | 128 (≈ 306 µM) | 16 (≈ 38.3 µM) | 128 (≈ 306 µM) | 1 (≈ 2.39 µM) | 2 (≈ 4.79 µM) | 0.4 | 0.8 | 4 (≈ 9.58 µM) | 0.05
CC1COc2c(N3CCN(C)CC3)c(F)cc3c(=O)c(C(=O)O)cn1c23 (configuration not stated) [OFLOXACIN] | 64 (≈ 177 µM) | 0.12 (≈ 0.332 µM) | 1 (≈ 2.77 µM) | – | < 0.12 | – | – | – | – | < 0.12 | – | 64 (≈ 177 µM) | 1 (≈ 2.77 µM) | 32 (≈ 88.6 µM) | – | – | – | – | – | –
C[C@H]1COc2c(N3CCN(C)CC3)c(F)cc3c(=O)c(C(=O)O)cn1c23.C[C@H]1COc2c(N3CCN(C)CC3)c(F)cc3c(=O)c(C(=O)O)cn1c23.O [LEVOFLOXACIN] | 64 | 0.12 | 1 | – | < 0.12 | – | – | – | – | < 0.12 | – | 128 | 0.5 | 32 | – | – | – | – | – | –
O=c1cc(CCl)oc(CN2CCN(C(c3ccccc3)c3ccc(Cl)cc3)CC2)c1O (configuration not stated) | 16 (≈ 34.8 µM) | 4 (≈ 8.71 µM) | 64 (≈ 139 µM) | 8 (≈ 17.4 µM) | 8 (≈ 17.4 µM) | 16 (≈ 34.8 µM) | 64 (≈ 139 µM) | 4 (≈ 8.71 µM) | 4 (≈ 8.71 µM) | 4 (≈ 8.71 µM) | 64 (≈ 139 µM) | 64 (≈ 139 µM) | 16 (≈ 34.8 µM) | 32 (≈ 69.7 µM) | 1 (≈ 2.18 µM) | 2 (≈ 4.35 µM) | 0.4 | 0.4 | 2 (≈ 4.35 µM) | 0.1
